Screening results from PubChem BioAssay.
MC4R ag barr = human MC4R agonism via beta-arrestin | P32245 | U2OS MC4R beta-arrestin complementation, luminescence; percent of melanotan II response, DMSO zero | activation, % at 8.9 µM | 0.98% of 360,000 active | AID 540308;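 active = activation above a per-plate cutoff, the mean activation of sample wells on that plate plus 3 SD, cut at about 8% in these data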
Beta2AR agonist = human beta-2 adrenergic receptor agonism by FAP. P07550. Am2.2-beta2AR cells, FAP receptor internalization, flow cytometry. response, % (concentration not given with the values). 0.43% of 340,000 active. AID 504454;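 active = response above a set limit, near 3 SD of response in nonfluorescent compounds, cut at about 42% in these data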
Target sequence (P07550 whole entry, looked up): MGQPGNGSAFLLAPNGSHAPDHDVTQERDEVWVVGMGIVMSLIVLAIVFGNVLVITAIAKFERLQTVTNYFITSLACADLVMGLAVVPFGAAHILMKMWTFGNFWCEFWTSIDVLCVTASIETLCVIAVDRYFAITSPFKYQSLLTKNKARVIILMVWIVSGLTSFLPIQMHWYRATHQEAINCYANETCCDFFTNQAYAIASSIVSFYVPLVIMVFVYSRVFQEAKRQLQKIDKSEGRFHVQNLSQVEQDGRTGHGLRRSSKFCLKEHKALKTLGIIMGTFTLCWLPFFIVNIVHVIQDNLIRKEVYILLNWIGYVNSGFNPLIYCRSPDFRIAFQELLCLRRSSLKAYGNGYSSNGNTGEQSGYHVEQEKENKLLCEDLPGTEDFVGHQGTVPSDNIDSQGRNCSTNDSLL
MC4R antagonist = human MC4R antagonism in cAMP assay | P32245 | MC4R-expressing cells, MTII-stimulated cAMP, LANCE TR-FRET | inhibition, % at 6.5 µM | 0.48% of 360,000 active | AID 540295;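 active = inhibition above its plate's cutoff, the mean of tested wells on that plate plus 3 SD, cut at about 29% in these data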
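Material: U2OS-MC4R stable cell line | Reagent: Melanotan II challenge after compound preincubation | Doses: One concentration, 6.5 µM nominal | Incubation: 30-min compound preincubation, 1-h Melanotan II challenge, 1-h detection, room temperature | Signal: TR-FRET cAMP assay | Replicates: One well per compound, no replicates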
ABHD5-PLIN5 inh = inhibitors of human ABHD5-perilipin-5 interaction. Q00G26+Q8WTS1. Split G. princeps luciferase complementation, luminescence, 4 h. inhibition, % at 4 µM. 0.78% of 360,000 active;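 active = inhibition above the mean inhibition across every tested compound plus 3 SD, cut at about 22% in these data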
PfGluPho inh = PfG6PD (Plasmodium falciparum) enzyme inhibition | PfGluPho enzyme, NADPH resazurin-diaphorase fluorescence | inhibition, % at 20 µM | 0.78% of 350,000 active;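 active = inhibition reaching at least a set limit at 20 µM in the primary screen, cut at about 59% in these data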
PfG6PD confirm = PfG6PD inhibition, single-dose confirmed. shares compounds with PfGluPho inh. recombinant PfGluPho, NADPH-diaphorase-resazurin fluorescence. inhibition, % at 20 µM. 34% of 2,400 active. AID 504753;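 active = inhibition of at least 50% at 20 µM in any single replicate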
Diaphorase 10uM = inhibits diaphorase or oxidizes, flagging false PfG6PD hits; shares compounds with PfGluPho inh; diaphorase-coupled resazurin reduction, fluorescence, NADPH 10 uM; inhibition, % at 20 µM; 39% of 820 active; AID 504862;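 active = average inhibition reaching 50% or more with the compound at 20 µM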;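 note: resorufin red fluorescence formed as diaphorase reduces resazurin using NADPH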
Diaph ctr 30uM = counter-screen for P. falciparum G6PD inhibitors: diaphorase inhibitors, oxidizers | shares compounds with PfGluPho inh | Diaphorase/resazurin coupled assay, resorufin fluorescence, 30 uM NADPH | inhibition, % at 20 µM | 29% of 820 active | AID 504863;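 active = inhibition averaging 50% or more, tested at 20 µM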
Of the large screens only hits and unclear results are named; the others gave an inactive call (follow-up assays come after a bar, where shown). Sampled rows, rich in hits. Any-hit rate of the full collection: about 3%.

COc1c(O)c(O)c2oc(-c3ccccc3)cc(=O)c2c1OC	PfGluPho inh 98 | PfG6PD confirm 79 | Diaphorase 10uM 67 | Diaph ctr 30uM inactive
Cc1ccc2cccc(Oc3ccc([N+](=O)[O-])cc3[N+](=O)[O-])c2n1	PfGluPho inh 121.0 | PfG6PD confirm 91.1 | Diaphorase 10uM 94.3 | Diaph ctr 30uM 80.1
O=C(Nc1ccc(Cl)c([N+](=O)[O-])c1)c1ccco1	none
CN(C)c1nc(=NCc2cccs2)ss1	ABHD5-PLIN5 inh 78, PfGluPho inh 60 | PfG6PD confirm 49 | Diaphorase 10uM inactive | Diaph ctr 30uM inactive
Nc1c(C(=O)NCc2cccnc2)sc(=S)n1-c1ccccc1	none | PfG6PD confirm inactive
COc1cc(-c2cc(=O)c3c(O)c(OC)c(OC)c(O)c3o2)ccc1O	PfGluPho inh 88 | PfG6PD confirm 82 | Diaphorase 10uM inactive | Diaph ctr 30uM inactive
CC(C)Cn1c(N)c(C(=O)COC(=O)c2cccn2C)c(=O)n(C)c1=O	none
Clc1ccc(-c2nc3ccc(Br)cn3c2Cc2ccccc2)cc1	PfGluPho inh 87.7 (no result: Beta2AR agonist) | PfG6PD confirm inactive
Cc1nn(CCC(N)=S)c2nc(-c3cccs3)cc(C(F)(F)F)c12	PfGluPho inh 62 | PfG6PD confirm inactive
COc1ccc(OCC(=O)Nc2ccc3oc(-c4ccncc4)nc3c2)cc1	none
Cc1ccc(-n2c(=O)cc(N3CC(C)OC(C)C3)[nH]c2=O)cc1 (centres undefined)	none
CNc1cccnc1C=NNC(N)=S	PfGluPho inh 73.8 | PfG6PD confirm inactive
CCOC(=O)C1=CC[C@]2(C)c3c(c4ccccc4n3C)C(=O)C1N2C	none
COC(=O)CCC(=O)OC1(C)C(=O)C2=CN(Cc3ccc(OC)cc3)C(c3ccc(OC)cc3)=CC2=C(Br)C1=O (centres undefined)	none
O=C(CN1CCN(c2ccc(O)cc2)CC1)N1CCc2ccccc21	PfGluPho inh 62.7 | PfG6PD confirm inactive
CC1(C)CC(=O)C2=C(C1)N=C1c3ccccc3C(=O)C1C2c1ccc(Cl)cc1 (centres undefined)	ABHD5-PLIN5 inh 22.1, PfGluPho inh 83.7 | PfG6PD confirm inactive
O=C(c1ccco1)N1CCN(c2nnc(-c3ccccc3)c3ccccc23)CC1	none
NC(=S)c1c(Cl)cc(C(F)(F)F)cc1Cl	none
O=C(Nc1ccc(Br)cc1)c1ccc2c(c1)OCO2	none
CCC(C)CN1C(=O)CSCC1(C)C(=O)NC(C)C (centres undefined)	none (no result: MC4R ag barr, Beta2AR agonist, MC4R antagonist, PfGluPho inh)
O=c1ccn(-c2cccc(C(F)(F)F)c2)nc1-c1ccn(-c2cccc(Cl)c2)n1	PfGluPho inh 87 | PfG6PD confirm 67 | Diaphorase 10uM 61 | Diaph ctr 30uM 57
CN1CCc2cccc3c2[C@@H]1Cc1ccc(O)c(O)c1-3	PfGluPho inh 89 | PfG6PD confirm 86 | Diaphorase 10uM inactive | Diaph ctr 30uM inactive
CCCNC(=O)N(C)C[C@@H]1Oc2ncc(-c3ccncc3)cc2C(=O)N([C@H](C)CO)C[C@@H]1C	none (no result: Beta2AR agonist)
Cc1[nH]c2ccccc2c1/C=N/NC(=O)c1cccc(S(=O)(=O)Nc2ccccc2Cl)c1	PfGluPho inh 83 | PfG6PD confirm 68 | Diaphorase 10uM 65 | Diaph ctr 30uM inactive
CCOC(=O)c1sc(=S)n(C)c1NC(=O)c1ccc(F)cc1	PfGluPho inh 72 | PfG6PD confirm inactive
Cc1ccc(-c2cc(-c3ccc(Cl)cc3)c(C#N)c(N)n2)o1	PfGluPho inh 96 | PfG6PD confirm inactive
COc1cc(CN2CCN(CCCc3ccccc3)C(CCO)C2)cc(OC)c1O (centres undefined)	PfGluPho inh 61 | PfG6PD confirm 57 | Diaphorase 10uM inactive | Diaph ctr 30uM inactive
Cn1c(CS/C(N)=N/N=C/c2ccccc2)c(Br)c(=O)n1-c1ccccc1	PfGluPho inh 64 | PfG6PD confirm inactive
COc1ccc(NC(=O)C2CCCN(C(=O)c3ccc(Cl)cc3)C2)cc1S(=O)(=O)N(C)C (centres undefined)	none
O=C(COC(=O)Cn1cnc2ccccc2c1=O)Nc1ccccc1Sc1ccc(Cl)cc1	PfGluPho inh 71.1 | PfG6PD confirm inactive
COc1ccc(/C=C/C(=O)CCC(=O)O)cc1	none
S=c1[nH]c(-c2ccccc2)cn1/N=C/c1ccccc1Br	none
CN1CCC(=NNC(=O)CSc2ccc(Cl)cc2)CC1	none
COC(=O)c1cc(S(=O)(=O)NCC2CCN(Cc3cccc(Cl)c3)CC2)c[nH]1	none
c1cnc(N2CCN(c3nc4ccccc4n4cnnc34)CC2)nc1	none
COc1ccc(C)cc1Nc1n[n+](-c2ccccc2)c(-c2c(OC)ccc3ccccc23)s1	PfGluPho inh 115 | PfG6PD confirm 75 | Diaphorase 10uM 69 | Diaph ctr 30uM inactive
COc1ccc(-c2nn3c(-c4ccccc4)nnc3s2)cc1	none
CC(C)COc1ccc(-c2nnc(-c3ccco3)o2)cc1	none
Cc1ccc(-n2c(N)c(C(N)=O)sc2=S)cc1	PfGluPho inh 69.1 | PfG6PD confirm inactive
COc1ccccc1NS(=O)(=O)c1cc(NC(=S)NCCN2CCOCC2)ccc1N1CCOCC1	PfGluPho inh 66 | PfG6PD confirm inactive
Cc1ccc(-c2cc(-c3ccc(C)o3)nc(N)c2C#N)cc1	PfGluPho inh 60 | PfG6PD confirm inactive
Cc1ccccc1NC(=O)CN(C)S(=O)(=O)c1cccs1	none
COc1ccc2nc(NC(=S)N(C)C)sc2c1	PfGluPho inh 70 | PfG6PD confirm inactive
Cc1c(C)c2ccc(OCC(=O)Nc3ccc(N4CCC(C)CC4)cc3)cc2oc1=O	none
CCOC(=O)CNc1c(-c2ccc(OC)cc2)nc2ccc(Cl)cn12	PfGluPho inh 74 | PfG6PD confirm inactive
CNc1ccccc1	none
CN(C)S(=O)(=O)c1cccc(C(=O)Nc2cc(S(=O)(=O)N3CCOCC3)ccc2N2CCCC2)c1	PfGluPho inh 66 | PfG6PD confirm inactive
CS(=O)(=O)n1c2ccccc2c(=O)n1-c1ccccc1CCl	none (no result: MC4R ag barr, Beta2AR agonist, MC4R antagonist, PfGluPho inh)
Cc1cccc(NS(=O)(=O)c2nnc(NC(=O)c3cccc(C)c3)s2)c1	none
COCCOCCn1c(/C=C/c2ccccc2)nc2ccccc21	PfGluPho inh 63 | PfG6PD confirm inactive
Brc1cccc(Nc2nc(-c3cccnc3)cs2)c1	PfGluPho inh 60 | PfG6PD confirm inactive
CN1CCSc2ccc(C(=O)Nc3cccc(F)c3)cc21	PfGluPho inh 63.5 | PfG6PD confirm inactive
C=CCn1c2ccccc2c(=O)c2cc(C#CC3(O)CCCCC3)ccc21	PfGluPho inh 104.1 | PfG6PD confirm 55.3 | Diaphorase 10uM 69.9 | Diaph ctr 30uM 53.5
